WT yeast gro inh: growth inhibition of WT yeast, mitochondrial fusion screen | mitochondrial fusion phenotypic screen, WT strain | inhibition, % at 10 µM | 190,000 compounds, 2.1% hits; in the data active = inhibition above about 58%; tested in S. cerevisiae
Cl transport mod: KCC2 (human) Cl- transport modulation. Q9H2X9. KCC2 cells, thallium flux FluoZin-2 fluorescence. B-score of Tl+ flux slope (higher = more flux/activation; lower = inhibition) at 10 µM. 190,000 compounds, 2.2% hits;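 active = thallium flux slope and its plate-corrected score both differing from the plate sample mean at a set confidence after two filtering rounds, in either direction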;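 also: slope of fluorescence scaled to starting intensity during 10 to 20 s after thallium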
Yeast growth inh: reduces growth of yeast BB579 in restrictive medium | S. cerevisiae BB579 growth, OD615, 48 h | inhibition, % at 10 µM | 140,000 compounds, 0.51% hits;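 active = inhibition above a set limit, 3 SD over the mean compound inhibition, cut at about 44% in these data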
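Assay system – yeast BB579 (DeaD) · Dosing – single compound dose of 10 µM, 0.25% DMSO final · Detection – OD615 turbidity measurement · Buffer or medium – CSMM-D restrictive synthetic medium containing dextrose (glucose) · Benchmarks – positive control amphotericin B 10 µg/mL · Incubation – 48 h exposure, 30 °C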
RAM inhibit: inhibitors of the yeast RAM network | S. cerevisiae dse1pr::URA3 reporter, 5-FOA growth OD615, 2 d; analog-sensitive cbk1-as2 kinase mutant strain | inhibition, % at 50 µM | 190,000 compounds, 1.8% hits;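 active = inhibition above a set limit, 3 SD over mean compound inhibition, cut at about 8.4% in these data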;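 also: 0% = DMSO-only wells with no growth and 100% = 10 µM 1-NA-PP1 full growth; inhibition rescues growth on 5-FOA so higher OD means more RAM inhibition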
Yeast lifespan up: yeast lifespan extension; inhibition of the nicotinamide effect, % at 10 µM; 130,000 compounds, 0.68% hits; S. cerevisiae growth with nicotinamide, OD615; deaD strain in restrictive glucose medium;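 active = inhibition above a set limit, placed 3 SD over the median of all compounds, cut at about 26% in these data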;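 also: 0% = nicotinamide-treated wells and 100% = cells grown without nicotinamide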
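assay system = DeaD-strain S. cerevisiae | measured by = absorbance at 615 nm | probe or stimulus = nicotinamide 1.5 mM | buffer or medium = CSMM-D glucose medium, restrictive | times = 48 h at 30 °C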
RAM efflux-def: RAM network inhibition, efflux-deficient strain; shares compounds with RAM inhibit; S. cerevisiae efflux-deficient reporter strain, 5-FOA growth OD615, 2 days; max inhibition, %; 1,200 tested, under 10 active; call rule not given here;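 also: plate controls were vehicle for no effect and reference inhibitor for full effect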
Active calls of the source: *; . = not tested or not shown. Hits are enriched below; roughly 5.5% of the tested compounds scored in any of these assays.

SMILES | WT yeast gro inh | Cl transport mod | Yeast growth inh | RAM inhibit | Yeast lifespan up | RAM efflux-def
CC(/C=C/C=C/c1ccccc1)=N/NC(=O)c1ccc2c(c1)OCCO2 | . | -0.49 | . | . | . | .
CC(C)(C)c1ccc(OC(=O)c2ccc(-n3cncn3)nc2)cc1 | 7 | 0.66 | . | 4 | . | .
COc1ccc(/C=C/C(=O)c2ccc(Cl)cc2)c(OC)c1 | 11 | . | -60 | 12* | -24 | 4
O=S(=O)(Nc1ccc(C(F)(F)F)cn1)c1ccccc1 | . | 0.29 | . | . | . | .
O=C(CN(Cc1ccccc1F)S(=O)(=O)c1ccc(Cl)cc1)NCCC1=CCCCC1 | 6 | 0.029 | -47 | 12* | -16 | 1
Cc1ccc(C(=O)COc2ccccc2-c2ccccc2)cc1 | 39 | 0.85 | -3 | 0 | -5 | .
COc1ccc(COc2ccsc2C(=O)Nc2ccc(Cl)c(Cl)c2)cc1 | 8 | . | -49 | 14* | -22 | 2
CC(C)(C)C(=O)Nc1nc2cc3c(cc2s1)OCO3 | . | 0.12 | . | . | . | .
Cc1ccc(C)c(Oc2nnnn2-c2ccccc2)c1 | 16 | -0.3 | -28 | 0 | -18 | .
O=C1OC(c2ccccc2)=C/C1=C/N1CCCCC1 | -3 | -0.39 | -23 | 0 | -4 | .
Cc1cccc(NC(=S)NC(C)C(c2ccccc2)N2CCN(C)CC2)c1C (configuration not stated) | 10 | . | . | -1 | . | .
Cc1ccccc1OCC(=O)OCC(=O)c1ccc(OC(=O)c2ccccc2)cc1 | -25 | -0.12 | -30 | 14* | 3 | 3
CC(C)NS(=O)(=O)c1ccc(CCC(=O)Nc2ccc3c(c2)OCO3)cc1 | 14 | -0.14 | -7 | 1 | -2 | .
Oc1ccc(Nc2nc(N3CCCC3)c3ccccc3n2)cc1 | 27 | . | -69 | 2 | -2 | .
O=C(/C=C/c1ccc(OCc2ccccc2)c(OCc2ccccc2)c1)c1cccnc1 | 0 | -0.18 | -20 | 14* | 5 | 6
CC(C)CNC(=O)c1c(N)n(/N=C/c2ccccn2)c2nc3ccccc3nc12 | 35 | 0.8 | -33 | 15* | -8 | 4
CC(C)CN(C(=O)c1cc2ccccc2o1)c1c(N)n(CC(C)C)c(=O)[nH]c1=O | -4 | -0.68 | -14 | 3 | 0 | .
COc1ccccc1OCCNS(=O)(=O)c1ccc2oc3ccccc3c2c1 | 45 | -2.1 | -10 | 15* | 3 | 5
CCOC(=O)c1noc(C)c1C(=O)Nc1nc(C)cc(C)n1 | -12 | 0.61 | . | 2 | . | .
COc1ccc(N2CCN(c3oc(COc4ccc(Cl)cc4)nc3C#N)CC2)cc1 | 10 | -0.96 | -13 | 13* | -8 | 5
CCN(CC)c1ccc(NC(=O)c2ccc(=O)[nH]c2)cc1S(=O)(=O)Nc1ccccc1OC | 24 | 0.15 | . | 1 | . | .
COc1ccc(CC(=O)Nc2ccc(N3CCOCC3)cc2)cc1S(=O)(=O)N1CCOCC1 | . | -0.0092 | . | . | . | .
CCOC(=O)c1sc(NC(=O)CSc2nnc(-c3ccc(OC)cc3)n2CCOC)nc1C | -2 | 0.32 | -39 | 12* | -3 | 2
O=C(NN=C1C2CC3CC1CC(Cl)(C3)C2)c1ccccn1 | 9 | 0.7 | . | 0 | . | .
CCOC(=O)c1c(NC(=O)CSc2nncs2)sc(C)c1-c1ccccc1 | 20 | -0.4 | -51 | 13* | 2 | 4
SMILES | WT yeast gro inh | Cl transport mod | Yeast growth inh | RAM inhibit | Yeast lifespan up | RAM efflux-def
CCCCCOc1ccc(C(=O)OCC(=O)Nc2cc(C)c(C)cc2[N+](=O)[O-])cc1 | -6 | 0.75 | -34 | 12* | 6 | 6
O=C(CSc1nc2c(cnn2-c2ccccc2)c(=O)[nH]1)N1N=C(c2cccs2)CC1c1ccc(F)cc1 (configuration not stated) | 8 | -2.8 | -32 | 12* | 3 | 5
CC(=C\c1ccccc1)/C=C1/SC(=S)N(C(C(=O)O)C(C)C)C1=O (configuration not stated) | 2 | . | . | 21* | . | 4
CCOc1ccc(-n2c(C)nc(O)c2N=Nc2ccccc2)cc1 | -9 | 1.5 | . | 14* | . | 4
Fc1ccc(C2=NN(c3ccccc3)C(c3ccco3)C2)cc1 (configuration not stated) | 50 | -0.08 | . | 3 | . | .
Cc1cc(C)c2cc(C(=O)N3CCc4ccccc4C3)[nH]c2c1 | . | 0.24 | . | . | . | .
NS(=O)(=O)c1ccc(NC(=S)Nc2cc(Cl)c(Cl)cc2Cl)cc1 | 0 | 1.9 | -27 | 1 | 7 | .
COc1ccccc1OCCCC(=O)Nc1ccc([N+](=O)[O-])cc1Br | -2 | -1.2 | . | 4 | . | .
Nc1cccc(NP(=O)(c2ccccc2)c2ccccc2)c1 | . | 1 | . | . | . | .
O=C(O)c1ccc(NC2CC(=O)N(Cc3ccccc3)C2=O)cc1 (configuration not stated) | -19 | 0.12 | . | -1 | . | .
O=C(COc1ccc(-c2ccccc2)cc1)N/N=C/c1ccccc1Br | 12 | 0.81 | -22 | 6 | -12 | .
O=C(Nc1cccnc1Cl)c1ccc2c(Cl)c3c(nc2c1)CCC3 | 17 | -0.58 | . | 12* | . | 4
CC(C)(C)OC(=O)N1CCC(CNC(=O)c2cccs2)CC1 | . | 0.016 | . | . | . | .
O=C(CSc1ccc2ccccc2c1)Nc1ncccn1 | -4 | 0.26 | -10 | 3 | -6 | .
COc1ccccc1OCC(=O)N(Cc1nc(-c2ccccc2)no1)C1CCCCC1 | 61* | -0.55 | -47 | 13* | -1 | 2
COc1ccccc1Nc1nc2c(C)cccc2cc1C#N | -6 | 0.45 | -60 | 13* | 2 | 4
O=C(Nc1ccc(Cl)cn1)C1CCCN1S(=O)(=O)c1ccccc1 (configuration not stated) | -3 | . | -3 | 2 | -3 | .
COCc1c(C(=O)OCC(=O)NCCN2C(=O)CSC2=O)oc2ccccc12 | 2 | -0.2 | 5 | 1 | -2 | .
CCOC(=O)c1c(-c2cccc([N+](=O)[O-])c2)csc1NC(=O)CCCOc1ccccc1 | -7 | 0.017 | -10 | 14* | 13 | 3
CCCCCCN(C(=O)CCCCCN1C(=O)NC(c2ccc(-c3ccccc3)cc2)C(C(=O)OCc2ccccc2)=C1C)C(C)C(=O)NCCCC (configuration not stated) | -21 | 0.73 | -26 | 28* | 19 | 6
O=C(CCC(=O)c1ccc(Oc2ccccc2)cc1)Nc1cccc(Cl)c1Cl | 3 | -0.25 | -33 | 14* | 4 | 3
NS(=O)(=O)c1ccc(N/N=C/c2ccccc2C(=O)O)c([N+](=O)[O-])c1 | -15 | 0.72 | . | 3 | . | .
Cc1cccc(-n2c(-c3csc(C)c3C)n[nH]c2=S)c1 | 37 | 3.9 | -28 | 0 | 7 | .
COc1ccc(C(=O)NCC(=O)OCc2cccc(Br)c2)cc1 | 12 | . | -33 | 13* | -15 | 3

Assay outcomes deposited in PubChem by several laboratories.
